# Laboratory results reported in ChEMBL document CHEMBL3734722, “Structural Elucidation of a Small Molecule Inhibitor of Protein Disulfide Isomerase” (ACS Med Chem Lett, 2015).
# Calls of active or inactive are those of the source. The rule behind the calls is not given here.
# What was measured:
# PC-12 [1] = test: Neuroprotective activity against rat PC12 cells expressing mutant HTT-Q103 assessed as increase in cell viability compound preincubated for 0,1,2,or 3 days in PC12 growth medium followed by cells addition measured after 48 hrs by alamar blue assay; format: functional, cell-based
# Procedure, shortened: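 Compound held at 37 °C for 0, 1, 2 or 3 days in PC12 growth medium, then aliquots added to induced PC12 mHTT-Q103 cells. After 48 h treatment, Alamar blue added and viability quantified by fluorescence plate reader.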
# [2] = target: Protein disulfide-isomerase (Homo sapiens) (UniProt P07237); test: Binding affinity to PDI catalytic domain a (unknown origin) after 1 hrs by intrinsic tryptophan fluorescence assay
# Procedure, shortened: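 PDIa intrinsic Trp fluorescence recorded with varying securinine concentrations; emission spectra taken and intensity at 330 nm normalized; Kd derived from concentration-dependent quenching.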
# [3] = Intrinsic clearance in mouse liver microsome at 0.5 microM incubated upto 45 mins by LC-MS/MS analysis; format: ADME; conditions: microsomes, 0.75 h
# Procedure, shortened: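 Mouse liver microsome incubation; intrinsic clearance expressed as mL/min/g, with 7-ethoxycoumarin as reference compound.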
# [4] = target: Protein disulfide-isomerase (Homo sapiens) (UniProt P07237); test: Irreversible binding affinity to PDI catalytic domain a (unknown origin) at 4.5 mM measured after 100 fold dilution for 2 hrs by intrinsic tryptophan fluorescence assay
# Procedure, shortened: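 Jump-dilution reversibility test: PDIa (1 mM) incubated with ligand at 4.5 mM, complex diluted 100-fold (to 45 μM ligand, 10 μM PDIa) and dialysed, then Trp emission spectra recorded. Phenylarsine oxide, a covalent vicinal-thiol modifier, processed identically as control.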
# PC-12 [5] = test: Neuroprotective activity against rat PC12 cells expressing mutant HTT-Q103 assessed as cell viability by alamar blue assay; format: functional, cell-based
# Procedure, shortened: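 PC12 cells stably carrying inducible mutant HTT plasmid (mHTT-Q103); expression induced, causing death within 48 h. Serial-dilution dose–response; after 48 h Alamar blue added and fluorescence read. Data as mean percent of DMSO-treated uninduced cells ± SD; EC50 from curve.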
# [6] = Half life in mouse plasma at 1 uM for 120 mins by LC-MS/MS analysis; format: ADME, cell-free
# [7] = Plasma protein binding in mouse at 2000 ng/ml for 4 hrs by LC-MS/MS analysis; format: ADME, cell-free; conditions: read-out: PPB (converted)
# Chain of Protein disulfide-isomerase (Homo sapiens) (P07237 18-508 limits assumed): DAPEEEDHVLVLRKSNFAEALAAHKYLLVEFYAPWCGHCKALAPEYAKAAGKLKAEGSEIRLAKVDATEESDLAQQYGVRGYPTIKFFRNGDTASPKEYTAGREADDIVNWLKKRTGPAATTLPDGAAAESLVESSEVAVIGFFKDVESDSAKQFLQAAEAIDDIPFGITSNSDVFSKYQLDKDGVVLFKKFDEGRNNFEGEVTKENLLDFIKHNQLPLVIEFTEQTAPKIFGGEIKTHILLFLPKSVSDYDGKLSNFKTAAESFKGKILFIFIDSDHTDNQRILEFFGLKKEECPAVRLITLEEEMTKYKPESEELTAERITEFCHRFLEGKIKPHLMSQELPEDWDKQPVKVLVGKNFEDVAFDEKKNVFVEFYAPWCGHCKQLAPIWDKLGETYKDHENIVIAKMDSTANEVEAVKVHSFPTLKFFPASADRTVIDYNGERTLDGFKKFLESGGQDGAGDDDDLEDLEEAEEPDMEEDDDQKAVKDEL
compound,measurement,setting,value
O=C1C=C2C=C[C@H]3C[C@@]2(O1)[C@H]1CCCCN31,Activity,PC-12 [1],Active
same,Activity,[2],Dose-dependent effect
same,CLint,[3],8.3 mL/min/g
same,Activity,[4],Active
same,EC50,PC-12 [5],3.3 µM
same,half-life at 1 µM,[6],1.6 h
same,"fraction unbound at 4 h, 2000 ng/ml",[7],0.51
CC(C)C1OCCN1CC1COC2(CCCCC2)O1 (stereo not given),Activity,PC-12 [5],inactive
CCOc1ccc2ccc(=O)oc2c1 [ETHOXYCOUMARIN],CLint,[3],24.58 mL/min/g
CC(=O)CC(c1ccccc1)c1c(O)c2ccccc2oc1=O (stereo not given) [WARFARIN],"fraction unbound at 4 h, 2000 ng/ml",[7],0.06
